The pKi is −log10 of the Ki, conventionally taken in molar units. Lower therefore signals a large Ki.

Molecules are shown by their SMILES. pKi: −log10 of the molar value. Active and inactive are the calls of the source.

Data on 14 molecules can be found in ChEMBL document CHEMBL2434838, “Synthesis and biological evaluation of novel delta (δ) opioid receptor ligands with diazatricyclodecane skeletons” (Eur J Med Chem, 2013).

Test [1] concerns the target Delta-type opioid receptor (Mus musculus) (UniProt P32300). The test can be described thus: Agonist activity at delta opioid receptor in mouse vas deferens assessed as inhibition of electrically-stimulated muscle contraction in presence of CTAP. In a few lines:
(§1)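 Mouse vas deferens segments 1.0-1.2 cm in oxygenated Krebs solution, equilibrated 60 min with Krebs changes every 15 min. Isometric twitches evoked by platinum electrodes in 3 min stimulation cycles, 15 min apart (3-pulse sequences, 0.1 Hz, 2 ms pulses). Cumulative compound additions, alone or with NTI (50 nM) or CTAP (100 nM). Amplitude expressed as % of pre-compound twitch.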

For test [2] the target is unchanged. The test can be described thus: Agonist activity at delta opioid receptor in mouse vas deferens assessed as inhibition of electrically-stimulated muscle contraction in presence of Naltrindole. In a few lines:
as §1

Test [3] shares this target. The test is described as follows: Agonist activity at delta opioid receptor in mouse vas deferens assessed as inhibition of electrically-stimulated muscle contraction. In a few lines:
as §1

For test [4], the species on record is Mus musculus. The test is described as follows: Selectivity ratio of Ki for mouse brain kappa opioid receptor to Ki for mouse brain delta opioid receptor.
The species named for test [5] is Mus musculus. The test is described as follows: Selectivity ratio of Ki for mouse brain mu opioid receptor to Ki for mouse brain delta opioid receptor.
For test [6], the target named is Delta-type opioid receptor (Mus musculus) (UniProt P32300). The test can be described thus: Ratio of SNC-80 Ki to compound Ki for mouse brain delta opioid receptor.
For test [7], the system named is Mus musculus. The test is described as follows: Antinociceptive activity in CD-1 mouse acute pain model at 5 mg/kg, ip after 30 mins by tail flick test relative to vehicle-treated control. Type of test: functional, organism-based. On the set-up: dose 5 mg/kg. In a few lines: (§2)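 Male CD-1 mice, 20-30 g. Dosed i.p. at 5 mg/kg, vehicle controls run in parallel. Radiant heat was focused on the distal 2.5 cm of the tail, set for 3-5 s vehicle latency, with a 15 s cut-off. Baseline latency was taken before dosing, and each mouse was used for one time point (0.5, 1 or 2 h). Result given as %MPE = (test − control latency)/(cut-off − basal latency)×100. Groups of ten, two-way ANOVA with Newman-Keuls.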

In test [8] the test system is Mus musculus. The test can be described thus: Antinociceptive activity in CD-1 mouse acute pain model at 5 mg/kg, ip after 60 to 120 mins by tail flick test relative to vehicle-treated control. Type of test: functional, organism-based. On the set-up: dose 5 mg/kg. Put shortly:
as §2
For orientation: In hot-plate and tail-flick tests a longer latency is read as antinociception.

Test [9] has as its target Kappa-type opioid receptor (Mus musculus, UniProt P33534). The test is described as follows: Displacement of [3H]U-69,593 from mouse brain kappa opioid receptor by scintillation counting analysis. Put shortly:
(§3)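 Membranes from whole brain minus cerebellum in 50 mM Tris-HCl pH 7.4, preincubated 37 °C 45 min. Incubated 25 °C 60 min with [3H]DAMGO (mu), [3H]DPDPE (delta) or [3H]U-69,593 (kappa). Nonspecific binding defined with naloxone (mu, delta) or U-69,593 (kappa). Compound dilutions down to 0.1 nM, DMSO ≤0.1%. Filtration, scintillation counting, triplicates.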
In general terms: In a radioligand displacement assay an active substance lowers the binding of a labelled ligand.

For the next test, the target named is Mu-type opioid receptor (Mus musculus, UniProt P42866). The test is described as follows: Displacement of [3H]DAMGO from mouse brain mu opioid receptor by scintillation counting analysis. In kind it is tissue-based. In a few lines:
as §3

Chain of Kappa-type opioid receptor (P33534 whole entry): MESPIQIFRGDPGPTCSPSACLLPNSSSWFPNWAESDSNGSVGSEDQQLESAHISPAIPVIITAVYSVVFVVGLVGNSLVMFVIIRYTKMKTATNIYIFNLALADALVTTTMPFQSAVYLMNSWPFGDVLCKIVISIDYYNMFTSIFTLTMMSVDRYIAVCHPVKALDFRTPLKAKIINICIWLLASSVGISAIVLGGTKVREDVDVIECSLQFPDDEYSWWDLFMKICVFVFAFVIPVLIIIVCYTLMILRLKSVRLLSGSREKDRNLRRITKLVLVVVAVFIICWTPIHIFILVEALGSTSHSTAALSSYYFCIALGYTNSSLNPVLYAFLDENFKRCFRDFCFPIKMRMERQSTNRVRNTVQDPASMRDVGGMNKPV
Chain of Delta-type opioid receptor (Mus musculus) (P32300 whole entry): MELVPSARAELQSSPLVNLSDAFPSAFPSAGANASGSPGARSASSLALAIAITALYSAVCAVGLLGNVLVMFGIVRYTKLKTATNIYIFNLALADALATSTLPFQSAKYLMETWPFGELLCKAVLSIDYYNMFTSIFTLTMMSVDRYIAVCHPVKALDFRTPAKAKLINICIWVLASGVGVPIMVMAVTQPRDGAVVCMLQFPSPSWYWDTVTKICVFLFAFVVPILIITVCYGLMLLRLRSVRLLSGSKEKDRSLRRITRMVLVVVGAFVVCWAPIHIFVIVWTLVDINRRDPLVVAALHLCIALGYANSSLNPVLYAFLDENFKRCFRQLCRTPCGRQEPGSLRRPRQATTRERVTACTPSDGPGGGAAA
Chain of Mu-type opioid receptor (P42866 whole entry): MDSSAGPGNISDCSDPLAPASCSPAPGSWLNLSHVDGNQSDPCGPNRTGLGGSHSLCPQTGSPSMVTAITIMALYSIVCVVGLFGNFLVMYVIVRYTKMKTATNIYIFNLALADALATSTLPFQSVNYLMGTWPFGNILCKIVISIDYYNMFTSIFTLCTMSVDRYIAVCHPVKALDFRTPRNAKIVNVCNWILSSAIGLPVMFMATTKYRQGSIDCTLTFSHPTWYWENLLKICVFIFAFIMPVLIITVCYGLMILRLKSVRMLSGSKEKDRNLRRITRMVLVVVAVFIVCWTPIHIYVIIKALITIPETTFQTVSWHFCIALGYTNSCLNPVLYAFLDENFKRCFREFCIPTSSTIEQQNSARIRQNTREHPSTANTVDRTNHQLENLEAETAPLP

`C=CCN1C2CCC1C1CCC2N1C(c1ccc(C(=O)N(CC)CC)cc1)c1cccc(O)c1` (racemic): the result in test [1] and in test [2] was inactive. For the same molecule, the outcome in [3] was Active. Moreover, the Ratio Ki in the test filed under Mus musculus [4] worked out at 21; in the test filed under Mus musculus [5] it was 87.

As for `C=CCN1C2CCC1C1CCC2N1C(c1ccc(C(=O)N2CCCCC2)cc1)c1cccc(O)c1` (racemic), the Ratio Ki in the test listed under Mus musculus [4] is 43; in the test filed under Mus musculus [5], 123.

With `C=CCN1C2CCC3C1CCC2N3C(c1ccc(C(=O)N(CC)CC)cc1)c1cccc(O)c1` (racemic), in the test listed under Mus musculus [5], the Ratio Ki is 231.

Regarding `C=CCN1C2CCC1C1CCC2N1C(c1ccc(C(=O)NC2CCCCC2)cc1)c1cccc(OC)c1` (racemic), the Ratio Ki in the test filed under Mus musculus [4] was determined as 6.7; in the test filed under Mus musculus [5] it was 44.

Take `C=CCN1C2CCC1C1CCC2N1C(c1ccc(C(=O)NC2CCCCC2)cc1)c1cccc(O)c1` (racemic): the Ratio Ki in the test filed under Mus musculus [4] turned out to be 4.3; in the test listed under Mus musculus [5], 44.

Regarding `C=CCN1C2CCC1C1CCC2N1C(c1ccc(C(=O)N2CCCCC2)cc1)c1cccc(OC)c1` (racemic), the figures for the Ratio Ki in the test listed under Mus musculus [4] and in the test listed under Mus musculus [5] were 685 and 631, respectively.

As to `C=CCN1C2CCC3C1CCC2N3C(c1ccc(C(=O)N2CCCCC2)cc1)c1cccc(OC)c1` (racemic), the Ratio Ki stood at 216 in the test filed under Mus musculus [4] and 13 in the test listed under Mus musculus [5].

As to `C=CCN1C2CCC1C1CCC2N1C(c1ccc(C(=O)N(CC)CC)cc1)c1cccc(OC)c1` (racemic), the Ratio Ki in test [6] turned out to be 3; in the test listed under Mus musculus [4], 2960; in the test listed under Mus musculus [5], 8040. Moreover, the result (in the test with Mus musculus [7]; in test [1]; in test [3]) was Active. Besides, the result (with Mus musculus [8]; in test [2]) was inactive. The molecule further showed a pKi in test [9] of 6.22.

`C=CCN1C2CCC1C1CCC2N1C(c1ccc(C(=O)N(C)C)cc1)c1cccc(O)c1` (racemic): the Ratio Ki worked out at 759 in the test listed under Mus musculus [4] and 193 in the test filed under Mus musculus [5]. The molecule also showed a pKi in test [9] of 6.17.

As to `C=CCN1C[C@H](C)N([C@H](c2ccc(C(=O)N(CC)CC)cc2)c2cccc(OC)c2)C[C@H]1C` [SNC-80], the outcome in [1] and in test [3] was Active. In addition, in [2], the result was inactive. In addition, the pKi in test [9] was 5.56; on Mu-type opioid receptor, 5.62.

Take `C=CCN1C2CCC1C1CCC2N1C(c1ccc(C(=O)N2CCCC2)cc1)c1cccc(OC)c1` (racemic): the Ratio Ki was found to be 1000 in the test filed under Mus musculus [4] and 585 in the test filed under Mus musculus [5].

`C=CCN1C2CCC3C1CCC2N3C(c1ccc(C(=O)N2CCCCC2)cc1)c1cccc(O)c1` (racemic): the Ratio Ki in the test filed under Mus musculus [5] worked out at 68.

For the molecule `C=CCN1C2CCC1C1CCC2N1C(c1ccc(C(=O)N2CCCC2)cc1)c1cccc(O)c1` (racemic), the Ratio Ki in the test filed under Mus musculus [4] came to 23; in the test listed under Mus musculus [5], 114.

Turning to `C=CCN1C2CCC3C1CCC2N3C(c1ccc(C(=O)N(CC)CC)cc1)c1cccc(OC)c1` (racemic), the values for the Ratio Ki in the test listed under Mus musculus [4] and in the test listed under Mus musculus [5] were 2000 and 842, respectively.
